The test system of data set [1] is Mus musculus. The data set can be described thus: Acute toxicity against Swiss albino mouse assessed as lesser inflammatory cells and decreased area of necrosis in stomach at 5 to 300 mg, po measured after 14 days. Type of data set: organism-based. The note with it: in vivo, 336 h.
For data set [2], the system named is Mus musculus. The data set can be described thus: Acute toxicity against Swiss albino mouse assessed as histological changes in heart at 5 to 300 mg, po measured after 14 days. In kind it is organism-based. Particulars: in vivo, 336 h. The procedure, abridged: (§1)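 Oral single doses of 5 mg, 50 mg and 300 mg to mice in three groups of three. Observed continuously for 4 h for signs of toxicity, then at regular intervals over the first 24 h and once daily for 14 days. Animals sacrificed at day 14; histology of liver, kidney and heart.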

Data set [3] concerns the target T1, Prostaglandin G/H synthase 2 (Homo sapiens, UniProt P35354).
T1 sequence (P35354 whole entry): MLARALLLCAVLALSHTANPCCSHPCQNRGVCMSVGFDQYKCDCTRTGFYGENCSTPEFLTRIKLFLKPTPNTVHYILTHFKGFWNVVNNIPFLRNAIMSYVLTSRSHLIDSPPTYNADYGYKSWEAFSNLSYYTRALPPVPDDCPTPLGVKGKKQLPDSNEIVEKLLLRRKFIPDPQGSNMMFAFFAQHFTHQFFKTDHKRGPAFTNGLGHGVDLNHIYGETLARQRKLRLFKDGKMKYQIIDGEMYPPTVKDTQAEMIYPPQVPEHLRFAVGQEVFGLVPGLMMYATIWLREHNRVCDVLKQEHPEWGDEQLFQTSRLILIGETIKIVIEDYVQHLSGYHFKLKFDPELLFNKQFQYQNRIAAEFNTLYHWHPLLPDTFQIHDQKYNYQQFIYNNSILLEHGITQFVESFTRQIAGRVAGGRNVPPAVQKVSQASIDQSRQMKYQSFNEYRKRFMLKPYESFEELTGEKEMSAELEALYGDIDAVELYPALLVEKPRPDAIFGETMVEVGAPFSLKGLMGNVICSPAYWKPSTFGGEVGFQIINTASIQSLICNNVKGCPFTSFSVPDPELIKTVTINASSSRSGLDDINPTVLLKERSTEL
The data set can be described thus: Competitive inhibition of human recombinant COX-2 by UV-Visible spectrophotometry. Put shortly: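 Double reciprocal plot from UV-vis absorbance change at the maximum. Arachidonic acid in HEPES:DMSO (1:1) added in 5 µl increments (each giving 50 µM final) to a fixed enzyme concentration. Repeated with inhibitor at fixed 10 µM and 20 µM. Type of inhibition taken from where the extrapolated trails meet; also from IC50 versus Ki comparison.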

Data set [4] deals with Mus musculus. Put plainly: Anti-hyperalgesic activity against Swiss albino mouse assessed as reduction in paw lickings at 5 mg/kg, ip administered 30 mins prior to capsaicin injection and 30 mins after 10 ug substance-P injection. Type of data set: functional, organism-based. Put shortly: (§2)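 Mice (5 per group, 7 groups), all treatments i.p. Misoprostol (200 μg) or substance P (10 μg) given 30 min before test compound (5 mg Kg⁻¹); capsaicin (20 μL) injected into right hind paw plantar surface 30 min later. Controls received normal saline. Paw lickings counted over 10 min after capsaicin.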

For data set [5], the system named is Mus musculus. Put plainly: Anti-inflammatory activity against Swiss albino mouse assessed as reduction in paw thickness at 10 mg/kg, ip administered 30 mins prior to dextran injection measured after 4 hrs by vernier calliper analysis relative to control. Type of data set: functional. The procedure, abridged: (§3)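 Swiss albino mice, 5 per group. […] Paw thickness measured by vernier calipers at 1, 2, 3, 4, 6 and 24 h. Reduction expressed relative to control; mean ± SEM.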

Data set [6] in a line: Competitive inhibition of soyabean 5-LOX by UV-Visible spectrophotometry. Also on record: species or system Glycine max.
The nature of data set [7]: Inhibition of soyabean 5-LOX using arachidonic acid as substrate by microplate scanning spectrophotometer analysis. Also noted: species or system Glycine max. Put shortly:
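Soybean lipoxygenase in assay buffer was mixed with compound (DMSO solutions at 0.01 to 100 μM, 1:10 into enzyme solution). Reaction started with arachidonic acid; plate shaken 5 min, chromogen added, shaken 5 min, read at 490 nm. Blanks and positive controls included. Duplicates, deviation <5%, averaged; percent inhibition calculated from activity.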

In data set [8] the target is T2, Prostaglandin G/H synthase 2 (Homo sapiens) (UniProt P35354).
T2 sequence (whole entry): T1 sequence (P35354 whole entry)

The subject of data set [9] is Mus musculus. The data set can be described thus: Anti-hyperalgesic activity against Swiss albino mouse assessed as reduction in paw lickings at 5 mg/kg, ip administered 30 mins prior to capsaicin injection and 30 mins after 200 ug misoprostol injection. In kind it is functional, organism-based. The procedure, abridged:
as §2

For data set [10], the target named is T3, Prostaglandin G/H synthase 1 (Ovis aries, UniProt P05979).
T3 sequence (P05979 whole entry): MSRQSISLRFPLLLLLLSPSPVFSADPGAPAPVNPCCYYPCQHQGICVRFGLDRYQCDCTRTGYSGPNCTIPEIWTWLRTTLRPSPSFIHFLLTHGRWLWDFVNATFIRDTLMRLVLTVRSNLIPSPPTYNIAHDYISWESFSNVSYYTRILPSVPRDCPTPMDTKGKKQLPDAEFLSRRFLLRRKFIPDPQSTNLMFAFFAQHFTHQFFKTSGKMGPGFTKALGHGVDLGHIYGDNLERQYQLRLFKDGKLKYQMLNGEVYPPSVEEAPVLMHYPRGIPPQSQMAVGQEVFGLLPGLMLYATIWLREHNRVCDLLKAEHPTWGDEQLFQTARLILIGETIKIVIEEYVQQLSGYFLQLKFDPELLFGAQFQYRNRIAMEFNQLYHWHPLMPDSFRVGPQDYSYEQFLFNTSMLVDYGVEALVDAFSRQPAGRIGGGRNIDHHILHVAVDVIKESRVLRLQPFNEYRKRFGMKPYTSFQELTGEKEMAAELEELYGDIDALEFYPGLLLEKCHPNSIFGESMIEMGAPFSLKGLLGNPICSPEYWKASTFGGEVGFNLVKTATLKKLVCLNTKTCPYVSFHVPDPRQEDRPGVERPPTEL
Put plainly: Inhibition of ovine COX-1 assessed as PGF2alpha formation using arachidonic acid as substrate pretreated with compound for 20 mins prior to substrate addition by spectrophotometric analysis.

Data set [11] concerns Glycine max.
Data set [12] concerns Mus musculus. The data set can be described thus: Anti-hyperalgesic activity against Swiss albino mouse assessed as reduction in paw lickings at 5 mg/kg, ip administered 30 mins prior to capsaicin injection relative to control. Type of data set: functional.
Data set [13] concerns Mus musculus. The data set can be described thus: Anti-inflammatory activity against Swiss albino mouse assessed as reduction in paw thickness at 5 mg/kg, ip administered 30 mins prior to dextran injection measured after 4 hrs by vernier calliper analysis relative to control. Type of data set: functional. Put shortly: as §3
Data set [14] relates to Mus musculus. The data set can be described thus: Acute toxicity against Swiss albino mouse assessed as histological changes in liver at 5 to 300 mg, po measured after 14 days. Type of data set: organism-based. The note with it: in vivo, 336 h. The procedure, abridged: as §1
Data set [15] relates to Mus musculus. The data set can be described thus: Acute toxicity against Swiss albino mouse assessed as histological changes in kidney at 5 to 300 mg, po measured after 14 days. Type of data set: organism-based. Particulars: in vivo, 336 h. The procedure, abridged:
as §1

In data set [16] the test system is Glycine max. The data set can be described thus: Competitive inhibition of soyabean 5-LOX using arachidonic acid as substrate by double reciprocal plot analysis. The procedure, abridged: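 Arachidonic acid in HEPES:DMSO (1:1) at 2 mM, added in 5 μL increments (50 μM final each) to fixed enzyme. Change in substrate absorbance at maxima plotted double-reciprocally, without inhibitor and with 10 μM or 20 μM inhibitor; intersection of the extrapolated lines indicates inhibition type.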

We go through one compound from ChEMBL document CHEMBL3576775 (Eur J Med Chem, 2015).

pIC50, pKi: −log10 of the molar value. Activity calls are given as the source filed them. The calls are words filed in the database; no cut-off is given here.

One may read the pKi as −log10 of the Ki, conventionally taken in molar units. Usually inhibition in vivo stands for the relative decrease from the control value, in per cent. The term pIC50 denotes the negative decadic logarithm of the IC50, by convention in mol/L.

For the compound `Cc1ccc(S(=O)(=O)n2cc(C(=O)C(=O)N[C@@H](Cc3c[nH]c4ccccc34)C(=O)NCC(=O)O)c3ccccc32)cc1`, the Activity entry in the data set with Mus musculus [1], in the data set on Mus musculus [2], in the data set on Mus musculus [14] and in the data set with Mus musculus [15] was “Non-toxic” in each case. The pKi in data set [3] is 6.96; in [6], 7.38. For the same compound, the inhibition result with Mus musculus [4] is “inactive”. In addition, in the data set on Mus musculus [5], the inhibition in vivo at 10 mg/kg was 49%. Also, the results for the pIC50 in data set [7] and in data set [10] were 8.70 and 5.66, respectively. For the same compound, the Ka in data set [8] was 3.29 ×10⁵ /M; in the data set on Glycine max [11], 3.36 ×10⁶ /M. In addition, the inhibition entry in the data set on Mus musculus [9] and in the data set on Glycine max [16] was “Active” each time. Also, the inhibition in vivo at 5 mg/kg stood at 96% with Mus musculus [12] and 47% with Mus musculus [13].
